Experiment [1] has as its system HEK293 T-REx CLPP−/− cells. The experiment is described as follows: Growth inhibition profiling. It counts as cell-based, human. The conditions noted are these: read-out: IC50 (nM), HEK293 T-REx CLPP−/−.
Experiment [2] relates to HEK293 T-REx CLPX−/− cells. The experiment is described as follows: Growth inhibition profiling. Type of experiment: cell-based, human. Conditions: read-out: IC50 (nM), HEK293 T-REx CLPX−/−.
For experiment [3], the system named is TFAM and Grp75 levels in MDA-MB-231 CLPP−/− cells. The experiment is described as follows: Western blot of TFAM and Grp75, MDA-MB-231 CLPP−/−. Type of experiment: cell-based, human. The conditions noted are these: 1 μM, 24 hours. In short, it runs like this: (§1)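 MDA-MB-231 cells (WT or CLPP−/−) were grown in DMEM/F-12 with 10% FBS and 2 mM L-glutamine. They were treated for 24 hours with 1 μM test compound or 6 μM of a reference compound. Pellets were sonicated in Dulbecco's PBS and protein was equalized. TFAM and Grp75 were detected by SDS-PAGE, transfer to PVDF and western blotting, imaged by film.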
(A western blot detects proteins with antibodies after separation by electrophoresis.)

In experiment [4] the test system is WT and CLPP−/− MDA-MB-231 cells. The experiment is described as follows: Apoptotic onset check. It counts as cell-based, human. Put shortly: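 WT and CLPP−/− MDA-MB-231 cells in DMEM/F-12 with 10% FBS and 2 mM L-glutamine were exposed to 1 μM test compound or DMSO for 24 hours. Morphology was checked by light microscopy and nuclei by DAPI fluorescence. Positive control was 2 μM doxorubicin or DMSO for 72 hours. Lysates were made by sonication in Dulbecco's PBS and protein-equalized, then run on SDS-PAGE, immunoblotted on PVDF and imaged on film.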

In a further experiment the test system is MDA-MB-231 WT cells. The experiment is described as follows: Growth inhibition profiling. Type of experiment: cell-based, human. The conditions noted are these: read-out: IC50 (nM), MDA-MB-231 WT.
For another experiment, the system named is MDA-MB-231 CLPX−/− cells. The experiment is described as follows: Growth inhibition profiling. It counts as cell-based, human. Conditions: read-out: IC50 (nM), MDA-MB-231 CLPX−/−.
A further experiment concerns the target human ClpP (Homo sapiens, UniProt Q16740). Nature of the experiment: Casein-FITC degradation assay. It counts as biochemical. Conditions: for Casein-FITC degradation h (at 2.5 μM ClpP): Hill coefficient, 2.5 μM ClpP protomer.
Experiment [5] has as its system TFAM and Grp75 levels in MDA-MB-231 WT cells. Nature of the experiment: Western blot of TFAM and Grp75, MDA-MB-231 WT. The conditions noted are these: 1 μM, 24 hours. Type of experiment: cell-based, human. Put shortly:
as §1

In a further experiment the test system is MDA-MB-231 CLPP−/− cells. The experiment is described as follows: Growth inhibition profiling. Type of experiment: cell-based, human. The conditions noted are these: read-out: IC50 (nM), MDA-MB-231 CLPP−/−.
The next experiment relates to HEK293 T-REx WT cells. The experiment is described as follows: Growth inhibition profiling. Conditions: read-out: IC50 (nM), HEK293 T-REx WT. It counts as cell-based, human.
Another experiment has as its system MDA-MB-231. The experiment is described as follows: One-dose NCI-60 screen, MDA-MB-231. It counts as cell-based, human. Conditions: 10 μM, 48-hour exposure.
The next experiment deals with COLO205. Nature of the experiment: One-dose NCI-60 screen, COLO205. It counts as cell-based, human. The conditions noted are these: 10 μM, 48-hour exposure. Put shortly:
(§2)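 Run by NCI DCTD. Cells were seeded at 5,000–40,000/well in RPMI 1640 with 5% FBS and 2 mM L-glutamine and grown 24 h at 37 °C, 5% CO2. Test compound was added at 10 μM final for 48 h, with a time-zero plate kept. Cells were fixed with cold TCA (10% final for adherent, 16% for non-adherent) and stained with 0.4% SRB. Growth was calculated from A515 at 0 and 48 h.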

The next experiment deals with MDA-MB-468. The experiment is described as follows: One-dose NCI-60 screen, MDA-MB-468. Type of experiment: cell-based, human. The conditions noted are these: 10 μM, 48-hour exposure. In short, it runs like this: as §2
For experiment [6], the target named is ClpP (substrate TFAM lacking the MTS) (Homo sapiens, UniProt Q16740). The experiment is described as follows: In vitro degradation assay using TFAM. It counts as biochemical. Conditions: 20 μM compound, 13.5 μM TFAM, 15.5 μM ClpP, 37 °C, 0-5 h.
ClpP (substrate TFAM lacking the MTS), sequence (Q16740 57-277): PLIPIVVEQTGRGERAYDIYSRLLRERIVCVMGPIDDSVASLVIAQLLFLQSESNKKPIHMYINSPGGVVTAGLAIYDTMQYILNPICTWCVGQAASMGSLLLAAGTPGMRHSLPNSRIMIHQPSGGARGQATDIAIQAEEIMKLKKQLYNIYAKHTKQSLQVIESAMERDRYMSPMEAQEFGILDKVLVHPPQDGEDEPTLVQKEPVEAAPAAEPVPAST
Setting [7] is: Homo sapiens, HEK293-T-REx, 72 h.

Molecules are shown by their SMILES. Where a name gives a salt, the structure may show the parent alone. Read-outs that look alike come from different tables or passages of the source.

human ClpP, sequence (Q16740 57-277): as above

As to `C#Cc1cccc(CN2CCC3=C(C2)C(=O)N(Cc2ccc(Cl)cc2)C2=NCCN23)c1` [TR-27], the IC50 in experiment [1] (72 hr, SRB assay) was over 1000 nM; in experiment [2] (72 hr, SRB assay), 57.7 ± 3.4 nM; in the experiment with MDA-MB-231 WT cells (72 hr, SRB assay) it was 90.7 ± 1.7 nM; with MDA-MB-231 CLPX−/− cells (72 hr, SRB assay) it was 98.9 ± 1.7 nM; with MDA-MB-231 CLPP−/− cells (72 hr, SRB assay), over 1000 nM; with HEK293 T-REx WT cells (72 hr, SRB assay) it was 46.1 ± 1.3 nM. Further, the “levels of TFAM and Grp75” value in [3] is reported as “unchanged”; in [5], “reduced”. Moreover, in experiment [4] (1 μM, 24 hours), the ClpX level entry is “reduced”. Besides, in experiment [4] (1 μM, 24 hours), the “signs of apoptosis (morphology, nuclear integrity, Mcl1, caspases 9, 3, 8)” value is “absence of significant apoptosis”. In addition, the “Casein-FITC degradation h (at 2.5 μM ClpP)” value (“Casein-FITC degradation h” below) at human ClpP was 8.1 ± 1.2.

Turning to `Cn1c2c(c(=O)n(Cc3ccc(Cl)cc3)c1=O)CN(Cc1cccc(C#N)c1)CC2` [TR-57, 3-((3-(4-chlorobenzyl)-1-methyl-2,4-dioxo-1,2,3,4,7,8-hexahydropyrido[4,3-d]pyrimidin-6(5H)-yl)methyl)benzonitrile], the IC50 in experiment [1] (setting [7]) was over 1000 nM; in [2] (setting [7]), 11.8 ± 0.4 nM; with MDA-MB-231 WT cells (Homo sapiens, MDA-MB-231, 72 h), 19.3 ± 0.2 nM; in the experiment with MDA-MB-231 CLPX−/− cells (Homo sapiens, MDA-MB-231, 72 h), 19.9 ± 0.3 nM; in the experiment on MDA-MB-231 CLPP−/− cells (Homo sapiens, MDA-MB-231, 72 h) it was over 1000 nM; in the experiment with HEK293 T-REx WT cells (setting [7]), 8.9 ± 0.2 nM. Besides, in the experiment with MDA-MB-231, the growth suppression amounted to 68%. In addition, the values for the lethality with COLO205 and with MDA-MB-468 were 41% and 15%, respectively. For the same compound, at human ClpP, the Kd was 0.0155 ± 0.012 µM. Further, the “Casein-FITC degradation h” value on human ClpP is recorded as 9.4 ± 7.8.

For the compound `N#Cc1cccc(CN2CCC3=C(C2)C(=O)N(Cc2ccc(Cl)cc2)C2=NCCN23)c1` [TR-65, 3-((4-(4-Chlorobenzyl)-5-oxo-1,2,4,5,8,9-hexahydroimidazo[1,2-a]pyrido[3,4-e]pyrimidin-7(6H)-yl)methyl)benzonitrile], the IC50 in experiment [1] (setting [7]) is over 1000 nM; in experiment [2] (setting [7]), 11 ± 0.2 nM; in the experiment with MDA-MB-231 WT cells (Homo sapiens, MDA-MB-231, 72 h), 9.4 ± 0.2 nM; in the experiment on MDA-MB-231 CLPX−/− cells (Homo sapiens, MDA-MB-231, 72 h), 9.4 ± 0.2 nM; in the experiment on MDA-MB-231 CLPP−/− cells (Homo sapiens, MDA-MB-231, 72 h) it was over 1000 nM; in the experiment on HEK293 T-REx WT cells (setting [7]), 9.8 ± 0.3 nM. Further, the “degradation of TFAM by compound-activated ClpP” value in [6] is on record as “degradation of TFAM by TR-activated ClpP in a time-dependent manner”. This compound came in with a Kd on human ClpP of 0.0233 ± 0.0091 µM. In addition, the “Casein-FITC degradation h” value on human ClpP was found to be 10.9 ± 2.5.

As to `N#Cc1cccc(CN2CCc3ncn(Cc4ccc(Cl)cc4)c(=O)c3C2)c1` [TR-107], the IC50 in experiment [1] (72 hr, SRB assay) is over 1000 nM; in experiment [2] (72 hr, SRB assay) it was 27 ± 2 nM; with MDA-MB-231 WT cells (72 hr, SRB assay), 29.4 ± 0.2 nM; in the experiment on MDA-MB-231 CLPX−/− cells (72 hr, SRB assay) it was 27.4 ± 0.8 nM; in the experiment with MDA-MB-231 CLPP−/− cells (72 hr, SRB assay), over 1000 nM; in the experiment on HEK293 T-REx WT cells (72 hr, SRB assay), 22.8 ± 0.7 nM. The same compound displayed a growth suppression in the experiment on MDA-MB-231 of 73%. Besides, the “Casein-FITC degradation h” value at human ClpP is recorded as 5.5 ± 0.7. Moreover, the lethality with MDA-MB-468 worked out at 22%.

As for `N#Cc1cccc(CN2CCc3ncn(Cc4ccc(Br)cc4)c(=O)c3C2)c1` [TR-133, 3-([3-[(4-bromophenyl)methyl]-4-oxo-3H,4H,5H,6H,7H,8H-pyrido[4,3-d]pyrimidin-6-yl]methyl)benzonitrile], the IC50 in experiment [1] (setting [7]) is over 1000 nM; in experiment [2] (setting [7]) it was 26 ± 2 nM; in the experiment on MDA-MB-231 WT cells (Homo sapiens, MDA-MB-231, 72 h), 27.8 ± 0.4 nM; in the experiment on MDA-MB-231 CLPX−/− cells (Homo sapiens, MDA-MB-231, 72 h) it was 29.5 ± 0.7 nM; in the experiment on MDA-MB-231 CLPP−/− cells (Homo sapiens, MDA-MB-231, 72 h) it was over 1000 nM; in the experiment on HEK293 T-REx WT cells (setting [7]), 20.7 ± 0.7 nM. Moreover, at human ClpP, the Kd is 0.0291 ± 0.0078 µM. The “Casein-FITC degradation h” value at human ClpP was 6.2 ± 1.3.

On to `COc1cccc2c1C(=O)c1c(O)c3c(c(O)c1C2=O)C[C@@](O)(C(=O)CO)C[C@@H]3O[C@H]1C[C@H](N)[C@H](O)[C@H](C)O1` [doxorubicin, doxorubicin hydrochloride, reference compound], for which the “caspase 9 cleavage” value in [4] (2 μM, 72 hrs, positive control) is “clearly showed caspase 9 cleavage”.

A word on the Kd: it is the free concentration of one partner at which half of the binding sites on the other are occupied at equilibrium, for simple one-to-one binding. Low readings indicate a tighter complex, high ones a looser complex.

Values taken from PMC9898158 (Structure (London, England : 1993), 2022).
